Experimental findings from ChEMBL document CHEMBL1130594, “Thalidomide analogs and PDE4 inhibition” (Bioorg Med Chem Lett, 1998) are described below.

Test [1] addresses T1, Phosphodiesterase 4 (Homo sapiens, UniProt P27815+Q08499+Q07343+Q08493). The test is described as follows: Inhibition of phosphodiesterase 4 from U937 cells. Particulars: u-937. In kind it is cell-based.
Test [2] deals with PBMC. The test is described as follows: Inhibition of LPS stimulated Tumor Necrosis Factor-alpha (TNF-alpha) release by human PBMC, cytotoxic at 10 and 100 uM. Type of test: functional, cell-based.
Test [3] deals with PBMC. The test is described as follows: (§1) Inhibition of LPS stimulated Tumor Necrosis Factor-alpha (TNF-alpha) release by human PBMC. In kind it is functional, cell-based.
Test [4] has as its target T1, Phosphodiesterase 4. The test is described as follows: Inhibition of PDE4 enzyme from U937 cells. In kind it is cell-based. As to conditions: u-937. Put shortly:
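Crude PDE4 from U937 cells: lysate supernatant run on Sephacryl S-200, rolipram-sensitive fractions pooled. Assay in 50 mM Tris-HCl pH 7.5, 5 mM MgCl2, 1 µM cAMP (1% 3H-cAMP), varying inhibitor, <15% substrate consumed; 30 °C, 30 min. Boiled, snake-venom treated, AG1-X8 resin, aqueous phase counted. Duplicates, % of control; IC50 by variable-slope nonlinear regression, three independent experiments.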

For test [5], the system named is PBMC. The test is described as §1.

`COC(=O)CC(c1ccc(OC)c(OC)c1)N1C(=O)c2c(F)c(F)c(F)c(F)c2C1=O` (configuration not stated): the IC50 in test [1] worked out at 4.7 µM; in test [2], 0.26 µM.

As to `CCOc1cc(C(CC#N)N2C(=O)c3ccccc3C2=O)ccc1OC` (configuration not stated), the values for the IC50 in test [3] and in test [4] were 0.12 µM and 0.13 µM, respectively.

In the case of `COc1ccc(C(CC#N)N2C(=O)c3ccccc3C2=O)cc1OC` (configuration not stated), the concentration for half-maximal inhibition (IC50) was found to be 1.7 µM in test [3] and 1.3 µM in test [4].

Take `COc1ccc(C(CC#N)N2C(=O)c3ccccc3C2=O)cc1OC1CCCC1` (configuration not stated): the IC50 in test [3] was determined as 1.6 µM; in test [4], 0.35 µM.

Turning to `CCOc1cc(C(CC(N)=O)N2C(=O)c3ccccc3C2=O)ccc1OC` (configuration not stated), the values for the IC50 in test [3] and in test [4] were 2.7 µM and 2 µM, respectively.

As for `CCOc1cc(C(CC(=O)OC)N2C(=O)c3ccccc3C2=O)ccc1OC` (configuration not stated), the figures for the IC50 in test [3] and in test [4] were 0.7 µM and 0.23 µM, respectively.

Take `COC(=O)CC(c1ccc(OC)c(OC)c1)N1C(=O)c2ccccc2C1=O` (configuration not stated): the IC50 in test [3] stood at 2.9 µM; in test [4] it was 2.5 µM.

Turning to `CCOc1cc(C(CC(=O)OC)N2C(=O)c3c(F)c(F)c(F)c(F)c3C2=O)ccc1OC` (configuration not stated), the IC50 in test [1] stood at 2.2 µM; in test [2], 0.38 µM.

With `COc1ccc(C(CC(N)=O)N2C(=O)c3ccccc3C2=O)cc1OC` (configuration not stated), the IC50 in test [3] turned out to be 13 µM; in test [4], 9.4 µM.

On to `COC(=O)CC(c1ccc(OC)c(OC2CCCC2)c1)N1C(=O)c2ccccc2C1=O` (configuration not stated), for which the IC50 in test [3] was 1.6 µM; in test [4], 1.7 µM.

In the case of `COC(=O)CC(c1ccc(OC)c(OC2CC3CCC2C3)c1)N1C(=O)c2ccccc2C1=O` (configuration not stated), the values for the IC50 in test [3] and in test [4] were 2.4 µM and 0.74 µM, respectively.

With `COc1ccc(C(CC(N)=O)N2C(=O)c3ccccc3C2=O)cc1OC1CCCC1` (configuration not stated) [CDC-801], the IC50 in test [3] is 2.5 µM; in test [4], 1.1 µM.

On to `COc1ccc(C2CNC(=O)C2)cc1OC1CCCC1` (configuration not stated) [ROLIPRAM], for which half-maximal inhibition in test [5] (IC50) was put at 0.15 µM.

Consider `O=C1CCC(N2C(=O)c3ccccc3C2=O)C(=O)N1` (configuration not stated) [THALIDOMIDE], for which the values for the IC50 in test [3] and in test [4] were roughly 200 µM and greater than 500 µM, respectively.

As usually defined, the IC50 is the concentration needed to halve the response being measured. Higher therefore signals lower potency.
